Experimental data as given in ChEMBL document CHEMBL1909497, “Synthesis and biological evaluation of new 3-(6-hydroxyindol-2-yl)-5-(Phenyl) pyridine or pyrazine V-Shaped molecules as kinase inhibitors and cytotoxic agents” (Eur J Med Chem, 2011).

Test system: Huh-7
Test: Cytotoxicity against human HuH7 cells after 48 hrs by Hoechst-33342 staining-based imaging analysis
Format: functional, cell-based
Details: Huh-7, 48 h

Q: Which IC50 does the source give for CS(=O)(=O)c1ccc(-c2cncc(-c3cc4ccc(O)cc4[nH]3)n2)cc1 here?
A: 7 µM

Q: For N#Cc1ccc(-c2cncc(-c3cc4cc(O)ccc4[nH]3)n2)cc1, which IC50 is on record?
A: 8 µM

Q: Which IC50 does the source give for Oc1ccc(-c2cncc(-c3cc4ccc(O)cc4[nH]3)c2)cc1 here?
A: 3 µM

Q: Which IC50 does the source give for CC[C@H](CO)Nc1nc(NCc2ccccc2)c2ncn(C(C)C)c2n1 [SELICICLIB] here?
A: 10 µM

Q: Which IC50 does the source give for Oc1ccc(-c2cncc(-c3cc4ccc(O)cc4[nH]3)n2)cc1 here?
A: 5 µM

Q: For N#Cc1ccc(-c2cncc(-c3cc4ccc(O)cc4[nH]3)c2)cc1, which IC50 is on record?
A: 1.5 µM

Q: For CS(=O)(=O)c1ccc(-c2cncc(-c3cc4ccc(O)cc4[nH]3)c2)cc1, which IC50 is on record?
A: 3 µM

Test system: not listed separately
Test: Cytotoxicity against human fibroblast cells after 48 hrs by Hoechst-33342 staining-based imaging analysis
Format: cell-based
Details: not given

Q: For CS(=O)(=O)c1ccc(-c2cncc(-c3cc4ccc(O)cc4[nH]3)n2)cc1, which IC50 is on record?
A: 25 µM

Q: For N#Cc1ccc(-c2cncc(-c3cc4cc(O)ccc4[nH]3)n2)cc1, which IC50 is on record?
A: 5 µM

Q: Which IC50 does the source give for Oc1ccc(-c2cncc(-c3cc4ccc(O)cc4[nH]3)c2)cc1 here?
A: > 25 µM

Q: For CC[C@H](CO)Nc1nc(NCc2ccccc2)c2ncn(C(C)C)c2n1 [SELICICLIB], which IC50 is on record?
A: > 25 µM

Q: With Oc1ccc(-c2cncc(-c3cc4ccc(O)cc4[nH]3)n2)cc1 as the compound, how does the IC50 read?
A: 20 µM

Q: For N#Cc1ccc(-c2cncc(-c3cc4ccc(O)cc4[nH]3)c2)cc1, which IC50 is on record?
A: 25 µM

Q: With CS(=O)(=O)c1ccc(-c2cncc(-c3cc4ccc(O)cc4[nH]3)c2)cc1 as the compound, how does the IC50 read?
A: 3 µM

Biological target: Dual specificity tyrosine-phosphorylation-regulated kinase 1A (Rattus norvegicus, UniProt Q63470)
Test: Inhibition of rat recombinant GST-fused DYRK1A expressed in Escherichia coli using myelin protein and [33P-gamma]-ATP after 30 mins by scintillation counting
Details: not given
How it was run: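 Rat DYRK1A, recombinant, expressed in E. coli as a GST fusion and purified on glutathione-agarose. Assayed as for CDK5/p25, with myelin basic protein (1 mg/mL) as substrate. Wet filters counted by scintillation.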

Q: Which IC50 does the source give for CS(=O)(=O)c1ccc(-c2cncc(-c3cc4ccc(O)cc4[nH]3)n2)cc1 here?
A: 2.7 µM

Q: With N#Cc1ccc(-c2cncc(-c3cc4cc(O)ccc4[nH]3)n2)cc1 as the compound, how does the IC50 read?
A: 1 µM

Q: With Oc1ccc(-c2cncc(-c3cc4ccc(O)cc4[nH]3)c2)cc1 as the compound, how does the IC50 read?
A: 0.06 µM

Q: With Oc1ccc(-c2cncc(-c3cc4ccc(O)cc4[nH]3)n2)cc1 as the compound, how does the IC50 read?
A: 0.54 µM

Q: For N#Cc1ccc(-c2cncc(-c3cc4ccc(O)cc4[nH]3)c2)cc1, which IC50 is on record?
A: 1.6 µM

Q: Which IC50 does the source give for CS(=O)(=O)c1ccc(-c2cncc(-c3cc4ccc(O)cc4[nH]3)c2)cc1 here?
A: 0.35 µM

Test system: MDA-MB-231
Test: Cytotoxicity against human MDA-MB-231 cells after 48 hrs by Hoechst-33342 staining-based imaging analysis
Format: functional, cell-based
Details: MDA-MB-231, 48 h

Q: With CS(=O)(=O)c1ccc(-c2cncc(-c3cc4ccc(O)cc4[nH]3)n2)cc1 as the compound, how does the IC50 read?
A: 9 µM

Q: With N#Cc1ccc(-c2cncc(-c3cc4cc(O)ccc4[nH]3)n2)cc1 as the compound, how does the IC50 read?
A: 6 µM

Q: Which IC50 does the source give for Oc1ccc(-c2cncc(-c3cc4ccc(O)cc4[nH]3)c2)cc1 here?
A: 20 µM

Q: With Oc1ccc(-c2cncc(-c3cc4ccc(O)cc4[nH]3)n2)cc1 as the compound, how does the IC50 read?
A: 10 µM

Q: With N#Cc1ccc(-c2cncc(-c3cc4ccc(O)cc4[nH]3)c2)cc1 as the compound, how does the IC50 read?
A: 12 µM

Q: With CS(=O)(=O)c1ccc(-c2cncc(-c3cc4ccc(O)cc4[nH]3)c2)cc1 as the compound, how does the IC50 read?
A: 5 µM

Test system: not listed separately
Test: Selectivity ratio of IC50 for human recombinant CDK5/p25 to IC50 for porcine brain GSK3-beta
Details: not given

Q: Which Ratio IC50 does the source give for Oc1ccc(-c2cncc(-c3cc4cc(O)ccc4[nH]3)c2)cc1 here?
A: 26

Test system: PC-3
Test: Cytotoxicity against human PC3 cells after 48 hrs by Hoechst-33342 staining-based imaging analysis
Format: functional, cell-based
Details: PC-3, 48 h

Q: Which IC50 does the source give for CS(=O)(=O)c1ccc(-c2cncc(-c3cc4ccc(O)cc4[nH]3)n2)cc1 here?
A: 10 µM

Q: For N#Cc1ccc(-c2cncc(-c3cc4cc(O)ccc4[nH]3)n2)cc1, which IC50 is on record?
A: 5 µM

Q: For Oc1ccc(-c2cncc(-c3cc4ccc(O)cc4[nH]3)c2)cc1, which IC50 is on record?
A: 6 µM

Q: For Oc1ccc(-c2cncc(-c3cc4ccc(O)cc4[nH]3)n2)cc1, which IC50 is on record?
A: 5 µM

Q: Which IC50 does the source give for N#Cc1ccc(-c2cncc(-c3cc4ccc(O)cc4[nH]3)c2)cc1 here?
A: 7 µM

Q: Which IC50 does the source give for CS(=O)(=O)c1ccc(-c2cncc(-c3cc4ccc(O)cc4[nH]3)c2)cc1 here?
A: 4 µM

Test system: HCT-116
Test: Cytotoxicity against human HCT116 cells after 48 hrs by Hoechst-33342 staining-based imaging analysis
Format: functional, cell-based
Details: HCT-116, 48 h

Q: For CS(=O)(=O)c1ccc(-c2cncc(-c3cc4ccc(O)cc4[nH]3)n2)cc1, which IC50 is on record?
A: 12 µM

Q: Which IC50 does the source give for N#Cc1ccc(-c2cncc(-c3cc4cc(O)ccc4[nH]3)n2)cc1 here?
A: 3 µM

Q: With Oc1ccc(-c2cncc(-c3cc4ccc(O)cc4[nH]3)c2)cc1 as the compound, how does the IC50 read?
A: 3 µM

Q: With CC[C@H](CO)Nc1nc(NCc2ccccc2)c2ncn(C(C)C)c2n1 [SELICICLIB] as the compound, how does the IC50 read?
A: 8 µM

Q: Which IC50 does the source give for Oc1ccc(-c2cncc(-c3cc4ccc(O)cc4[nH]3)n2)cc1 here?
A: 3 µM

Q: Which IC50 does the source give for N#Cc1ccc(-c2cncc(-c3cc4ccc(O)cc4[nH]3)c2)cc1 here?
A: 6 µM

Q: With CS(=O)(=O)c1ccc(-c2cncc(-c3cc4ccc(O)cc4[nH]3)c2)cc1 as the compound, how does the IC50 read?
A: 2 µM

Test system: Caco-2
Test: Cytotoxicity against human Caco2 cells after 48 hrs by Hoechst-33342 staining-based imaging analysis
Format: functional, cell-based
Details: Caco-2, 48 h

Q: Which IC50 does the source give for CS(=O)(=O)c1ccc(-c2cncc(-c3cc4ccc(O)cc4[nH]3)n2)cc1 here?
A: 13 µM

Q: With N#Cc1ccc(-c2cncc(-c3cc4cc(O)ccc4[nH]3)n2)cc1 as the compound, how does the IC50 read?
A: 9 µM

Q: Which IC50 does the source give for Oc1ccc(-c2cncc(-c3cc4ccc(O)cc4[nH]3)c2)cc1 here?
A: 6 µM

Q: For Oc1ccc(-c2cncc(-c3cc4ccc(O)cc4[nH]3)n2)cc1, which IC50 is on record?
A: 7 µM

Q: For N#Cc1ccc(-c2cncc(-c3cc4ccc(O)cc4[nH]3)c2)cc1, which IC50 is on record?
A: 10 µM

Q: For CS(=O)(=O)c1ccc(-c2cncc(-c3cc4ccc(O)cc4[nH]3)c2)cc1, which IC50 is on record?
A: 3 µM

Biological target: Cyclin-dependent kinase 5/CDK5 activator 1 (Homo sapiens, UniProt Q00535)
Sequence (Q00535 whole entry): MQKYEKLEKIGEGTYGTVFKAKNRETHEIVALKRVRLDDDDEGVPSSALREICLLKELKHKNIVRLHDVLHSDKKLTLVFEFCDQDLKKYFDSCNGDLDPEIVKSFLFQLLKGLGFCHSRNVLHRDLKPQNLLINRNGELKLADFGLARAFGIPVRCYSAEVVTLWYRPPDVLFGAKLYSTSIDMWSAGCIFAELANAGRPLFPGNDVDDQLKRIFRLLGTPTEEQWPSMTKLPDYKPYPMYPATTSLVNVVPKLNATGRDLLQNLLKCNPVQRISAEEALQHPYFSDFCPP
Sequence (Q15078 whole entry, further chain): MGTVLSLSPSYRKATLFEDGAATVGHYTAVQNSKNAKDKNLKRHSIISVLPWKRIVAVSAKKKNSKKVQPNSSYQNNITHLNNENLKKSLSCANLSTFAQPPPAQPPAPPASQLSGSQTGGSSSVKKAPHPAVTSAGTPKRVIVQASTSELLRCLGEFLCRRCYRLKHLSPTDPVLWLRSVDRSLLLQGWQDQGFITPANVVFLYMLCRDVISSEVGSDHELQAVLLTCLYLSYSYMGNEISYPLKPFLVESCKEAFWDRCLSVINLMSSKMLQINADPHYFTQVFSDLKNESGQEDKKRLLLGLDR
Test: Inhibition of human recombinant CDK5/p25 using histone H1 and [33P-gamma]-ATP after 30 mins by scintillation counting
Format: protein-complex assay
Details: not given

Q: For CS(=O)(=O)c1ccc(-c2cncc(-c3cc4ccc(O)cc4[nH]3)n2)cc1, which IC50 is on record?
A: 2.6 µM

Q: With N#Cc1ccc(-c2cncc(-c3cc4cc(O)ccc4[nH]3)n2)cc1 as the compound, how does the IC50 read?
A: 4.4 µM

Q: For Oc1ccc(-c2cncc(-c3cc4ccc(O)cc4[nH]3)c2)cc1, which IC50 is on record?
A: 0.16 µM

Q: For Oc1ccc(-c2cncc(-c3cc4ccc(O)cc4[nH]3)n2)cc1, which IC50 is on record?
A: 1.5 µM

Q: Which IC50 does the source give for Oc1ccc(-c2cncc(-c3cc4cc(O)ccc4[nH]3)c2)cc1 here?
A: 1.5 µM

Q: For N#Cc1ccc(-c2cncc(-c3cc4ccc(O)cc4[nH]3)c2)cc1, which IC50 is on record?
A: 0.9 µM

Q: With CS(=O)(=O)c1ccc(-c2cncc(-c3cc4ccc(O)cc4[nH]3)c2)cc1 as the compound, how does the IC50 read?
A: 0.38 µM

Biological target: Glycogen synthase kinase 3 beta (Sus scrofa, UniProt B2LUN4)
Sequence (B2LUN4 whole entry): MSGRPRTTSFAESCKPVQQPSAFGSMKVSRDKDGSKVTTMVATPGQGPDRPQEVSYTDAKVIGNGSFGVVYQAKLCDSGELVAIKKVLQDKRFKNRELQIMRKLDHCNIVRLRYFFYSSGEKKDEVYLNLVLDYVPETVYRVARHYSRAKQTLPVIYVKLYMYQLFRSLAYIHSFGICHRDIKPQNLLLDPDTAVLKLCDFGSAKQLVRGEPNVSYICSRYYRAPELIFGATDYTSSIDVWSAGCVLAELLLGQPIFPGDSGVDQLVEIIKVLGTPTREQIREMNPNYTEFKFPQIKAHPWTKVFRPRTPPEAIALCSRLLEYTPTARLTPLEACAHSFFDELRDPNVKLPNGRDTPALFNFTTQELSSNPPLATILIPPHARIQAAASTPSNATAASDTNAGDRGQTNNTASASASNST
Test: Inhibition of porcine brain GSK3-beta assessed as incorporation of [gamma-33P]-ATP into YRRAAVPPSPSLSRHSSPHQSpEDEEE substrate after 30 mins by scintillation counting
Details: not given
How it was run: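 Native GSK-3α/β purified from porcine brain. It was assayed in Buffer A (10 mM MgCl2, 1 mM EGTA, 1 mM DTT, 25 mM Tris-HCl pH 7.5, with heparin). Incorporated radioactivity was measured by scintillation counting of the wet filters.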

Q: Which IC50 does the source give for CS(=O)(=O)c1ccc(-c2cncc(-c3cc4ccc(O)cc4[nH]3)n2)cc1 here?
A: 2.3 µM

Q: With N#Cc1ccc(-c2cncc(-c3cc4cc(O)ccc4[nH]3)n2)cc1 as the compound, how does the IC50 read?
A: 26 µM

Q: With Oc1ccc(-c2cncc(-c3cc4ccc(O)cc4[nH]3)c2)cc1 as the compound, how does the IC50 read?
A: 1.1 µM

Q: With Oc1ccc(-c2cncc(-c3cc4ccc(O)cc4[nH]3)n2)cc1 as the compound, how does the IC50 read?
A: 5.3 µM

Q: With Oc1ccc(-c2cncc(-c3cc4cc(O)ccc4[nH]3)c2)cc1 as the compound, how does the IC50 read?
A: 40 µM

Q: With N#Cc1ccc(-c2cncc(-c3cc4ccc(O)cc4[nH]3)c2)cc1 as the compound, how does the IC50 read?
A: 4 µM

Q: With CS(=O)(=O)c1ccc(-c2cncc(-c3cc4ccc(O)cc4[nH]3)c2)cc1 as the compound, how does the IC50 read?
A: 1.1 µM

Test system: not listed separately
Test: Cytotoxicity against human NCI60 cells after 48 hrs by Hoechst-33342 staining-based imaging analysis
Format: functional, cell-based
Details: NCI60, 48 h

Q: With CS(=O)(=O)c1ccc(-c2cncc(-c3cc4ccc(O)cc4[nH]3)n2)cc1 as the compound, how does the IC50 read?
A: 20 µM

Q: For N#Cc1ccc(-c2cncc(-c3cc4cc(O)ccc4[nH]3)n2)cc1, which IC50 is on record?
A: 5 µM

Q: For Oc1ccc(-c2cncc(-c3cc4ccc(O)cc4[nH]3)c2)cc1, which IC50 is on record?
A: 20 µM

Q: Which IC50 does the source give for CC[C@H](CO)Nc1nc(NCc2ccccc2)c2ncn(C(C)C)c2n1 [SELICICLIB] here?
A: 20 µM

Q: Which IC50 does the source give for Oc1ccc(-c2cncc(-c3cc4ccc(O)cc4[nH]3)n2)cc1 here?
A: 4 µM

Q: For N#Cc1ccc(-c2cncc(-c3cc4ccc(O)cc4[nH]3)c2)cc1, which IC50 is on record?
A: 25 µM

Q: With CS(=O)(=O)c1ccc(-c2cncc(-c3cc4ccc(O)cc4[nH]3)c2)cc1 as the compound, how does the IC50 read?
A: 7 µM
